A selection: hits, their analogues and other compounds. The true share with any hit is near 1.6%.
H9c2 protect: protects H9c2 cardiomyocytes from peroxide injury; 360,000 compounds, 0.63% hits; protection from H2O2 cell death, % at 20 µM; H2O2 injury protection, ATPLite, 2 h;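 active means compounds giving at least 50% protection of heart cells from peroxide-induced death in the single-dose screen, raw or plate-pattern-corrected value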
Neddyl block: cullin neddylation inhibition | P61081+Q13564 | TR-FRET cullin neddylation, biochemical | inhibition, % at 25 µM | 360,000 compounds, 0.58% hits | AID 651699; in the data active means inhibition above about 36%
ARFGAP1 inh: inhibitors of rat ARFGAP1 | Q62848 | Arfgap1-stimulated ARF1 GTP hydrolysis, GDP FP detection | inhibition, % at 16.5 µM | 360,000 compounds, 0.26% hits;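 active means inhibition above a per-plate limit, mean inhibition of low control wells plus 3 SD, cut at about 25% in these data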
Target sequence (Q62848 1-136 limits assumed): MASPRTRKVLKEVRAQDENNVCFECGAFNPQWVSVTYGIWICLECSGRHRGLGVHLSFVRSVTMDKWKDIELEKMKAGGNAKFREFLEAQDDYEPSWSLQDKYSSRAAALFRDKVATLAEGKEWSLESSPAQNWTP
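Material – truncated rat Arfgap1 GAP domain · Buffer or medium – HEPES-based buffer, pH 7.5 · Reagent – human ARF1(Δ1-17)-GTP substrate · Dosing – 16.5 µM single point, 1.26% DMSO · Schedule – GTP hydrolysis reaction 2 h at 25 °C · Technique – GDP detection by fluorescence polarization · Benchmarks – No-Arfgap1 wells (100%) versus DMSO full-reaction wells (0%) · Repeats – single replicate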
ASAP1 GAP inh: blocks human ASAP1-stimulated Arf1 GTP hydrolysis. 360,000 compounds, 0.19% hits. GDP FP detection. Q9ULH1. inhibition, % at 16.5 µM; in the data active means inhibition above about 25%
ASAP1 GAP conf: confirmation of human ASAP1 inhibitors | shares compounds with ASAP1 GAP inh | ASAP1-stimulated Arf1 GTPase, GDP fluorescence polarization | inhibition, % at 16.5 µM | 620 compounds, 37% hits;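 active means mean inhibition over triplicates exceeds the hit threshold derived for the earlier primary screening run, cut at about 25% in these data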
ARFGAP1 inh conf: rat ARFGAP1 inhibition, confirmed; shares compounds with ARFGAP1 inh; ARFGAP1-stimulated ARF1 GTP hydrolysis, GDP tracer FP; inhibition, % at 16.5 µM; 890 compounds, 30% hits; AID 651608;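 active means average inhibition over triplicates above the hit cutoff set in the earlier primary screen, cut at about 25% in these data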
Target sequence (Q62848 whole entry, looked up): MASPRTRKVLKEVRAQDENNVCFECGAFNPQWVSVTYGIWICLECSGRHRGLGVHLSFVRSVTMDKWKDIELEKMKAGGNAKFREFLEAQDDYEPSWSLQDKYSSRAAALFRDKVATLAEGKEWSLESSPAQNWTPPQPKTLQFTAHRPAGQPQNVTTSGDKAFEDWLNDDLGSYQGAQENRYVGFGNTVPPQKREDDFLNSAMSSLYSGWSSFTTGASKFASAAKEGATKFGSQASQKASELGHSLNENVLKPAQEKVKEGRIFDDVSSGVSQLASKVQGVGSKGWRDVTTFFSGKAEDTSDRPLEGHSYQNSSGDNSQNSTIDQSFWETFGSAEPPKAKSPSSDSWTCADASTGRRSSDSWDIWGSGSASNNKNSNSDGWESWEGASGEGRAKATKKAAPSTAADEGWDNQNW
Neddyl conf: cullin neddylation inhibition, confirmation | shares compounds with Neddyl block | AID 652217 | 1,800 compounds, 13% hits | TR-FRET cullin neddylation biochemical assay | calls only at 25 µM; in the data active means inhibition above about 40%;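 further: neddylation substrate is the cullin 1 ring ligase complex with SKP2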
Large screens that a line does not name were inactive (follow-up assays come after a bar, where shown).

CCN(CC(=O)Nc1ccc(C#N)c(Cl)c1)CC(=O)NC1CCS(=O)(=O)C1 (stereo unspecified)	none
CC(C)C[C@H](NP(=O)(O)O[C@@H]1O[C@@H](C)[C@H](O)[C@@H](O)[C@H]1O)C(=O)N[C@@H](Cc1c[nH]c2ccccc12)C(=O)O	none
COc1cccc2c1C(=O)c1c(O)c3c(c(O)c1C2=O)CC(O)(C(C)=NO)CC3OC1CC(N)C(O)C(C)O1 (stereo unspecified)	none
CC(CCN1CC1)=NNC(=O)Nc1cccc2ccccc12	Neddyl block 48 | Neddyl conf inactive
COc1ccc(CCn2c(O)c(C=Nc3ccc(NC(C)=O)cc3)c(=O)[nH]c2=O)cc1OC	none (not shown: Neddyl block)
COc1cccc(CN2CCCCC2c2cccnc2)c1 (stereo unspecified)	ARFGAP1 inh 25 | ARFGAP1 inh conf inactive
O=NN1CCCCC1	none
CC1(C)Cc2c(sc3c2C(=O)NC(c2cccnc2)N3)CO1 (stereo unspecified)	Neddyl block 43 | Neddyl conf inactive
CC(C)(C)n1cc(C(=O)c2ccc3ccccc3c2O)cn1	none
O=C(Nc1nccs1)c1c(O)c2c(n(Cc3ccco3)c1=O)CCCC2	none
CCc1c(C(=O)NN2C(=O)C3C4CCC(O4)C3C2=O)csc1C (stereo unspecified)	ASAP1 GAP inh 26 | ASAP1 GAP conf inactive
O=C(CCc1ccccc1)N1Cc2cc(N3CCOCC3)ccc2-n2nncc2C1	none
O=Cc1cn(Cc2ccc(F)cc2)c2ccccc12	ASAP1 GAP inh 25 | ASAP1 GAP conf inactive
CC/C(=N\NC(=O)c1ccccc1)c1c(O)n(Cc2ccccc2)c(=O)[nH]c1=O	Neddyl block 39 | Neddyl conf inactive
Cn1c2ccccc2c2c(C(=O)N3CCC4(CC3)OCCO4)cn(C3CCCC3)c(=O)c21	none
S=P(Nn1cnnc1)(c1ccc(Br)cc1)c1ccc(Br)cc1	none
O=C(c1ccc2c3c(cccc13)CC2)C1CCCN(Cc2ncc[nH]2)C1 (stereo unspecified)	Neddyl block 50 | Neddyl conf inactive
O=C(N/N=C/c1c(O)n(CCc2ccccc2)c(=O)[nH]c1=O)c1ccccc1	Neddyl block 44 | Neddyl conf inactive
COc1ccc(Oc2c(C)oc3cc(OC(=O)N(C)C)ccc3c2=O)cc1	none
CC1(C)CC(=O)CC(C)(C)N1O	none
CCOc1ccc2[nH]c(=O)c(CN(CCO)C3(c4nnnn4C4CCCCC4)CCCCC3)cc2c1	H9c2 protect 78, Neddyl block 39 | Neddyl conf inactive
CCCOc1ccc(C(C)=O)cc1Cc1c(O)[nH]c(=S)[nH]c1=O	ARFGAP1 inh 26 | ARFGAP1 inh conf inactive
CC[N+](C)(CC)CCCCOc1ccc2c(c1)C(=O)c1cc(OCCCC[N+](C)(CC)CC)ccc1-2	ARFGAP1 inh 26 | ARFGAP1 inh conf inactive
CC1CC(C)CN(C(=O)COC(=O)c2cn(C)c3ccccc23)C1 (stereo unspecified)	ARFGAP1 inh 42 | ARFGAP1 inh conf 49
COC(=O)C1C(c2ccc(Cl)cc2)CC2CCC1N2C (stereo unspecified)	none (no result: H9c2 protect, Neddyl block)
NC(Cc1ccc(O)cc1)C(=O)NN=Cc1ccc(N(CCCl)CCCl)cc1 (stereo unspecified)	Neddyl block 41 | Neddyl conf inactive
Cc1ccc(-c2cc(-c3ccc(C)cc3)[n+](-c3ccc(C(=O)[O-])cc3)c(-c3ccc(C)cc3)c2)cc1	Neddyl block 40 | Neddyl conf active
CC#CP(=O)(OC)C(O)(CF)c1ccccc1 (stereo unspecified)	none
N[C@@H]1C[C@H]1c1ccccc1	none
NCCc1ccc(O)cc1	ARFGAP1 inh 29 | ARFGAP1 inh conf inactive
CN1CCN(S(=O)(=O)c2cnc(Cl)c(Br)c2)CC1	none
COCCCn1c(N)c(C(=O)Nc2sc3c(c2C(=O)OC)CCCC3)c2nc3ccccc3nc21	H9c2 protect 93, ARFGAP1 inh 27, ASAP1 GAP inh 29 | ASAP1 GAP conf inactive | ARFGAP1 inh conf inactive
COCCn1cc(C(=O)N2CCC3(CC2)OCCO3)c2c3ccccc3n(C)c2c1=O	Neddyl block 39 | Neddyl conf inactive
Cc1ccc(-c2cc(-c3ccccc3)cc(-c3ccccc3)[n+]2-c2ccccc2)cc1	none
COc1ccc2c(CN3CC=C(c4ccccc4)CC3)cc(=O)oc2c1	Neddyl block 41 | Neddyl conf inactive
CCC(=NCC1CCCO1)c1c(O)n(Cc2ccccc2)c(=O)[nH]c1=O (stereo unspecified)	none
CCC(C)n1c(O)c(/C=N/NC(=O)c2ccncc2)c(=O)[nH]c1=S (stereo unspecified)	Neddyl block 43 | Neddyl conf inactive
O=C1NC(c2cccnc2)Nc2sc3c(c21)CCCC3 (stereo unspecified)	Neddyl block 41 | Neddyl conf inactive
COc1ccccc1Oc1c(C)oc2cc(OC(=O)N(C)C)ccc2c1=O	ARFGAP1 inh 27 | ARFGAP1 inh conf inactive
Cc1ccc(CN2C(=O)NC(=O)C3(Cc4c(nc5ccccn5c4=O)N4CCCCCC43)C2=O)cc1 (stereo unspecified)	Neddyl block 44 | Neddyl conf inactive
COCCNC(=O)c1ccc(N2CC3CC(C2)c2cccc(=O)n2C3)c([N+](=O)[O-])c1 (stereo unspecified)	ARFGAP1 inh 35 | ARFGAP1 inh conf inactive
Cc1ccc(Cn2cc(C=O)c3ccccc32)cc1	none
O=C1NC(=O)C2(Cc3ccccc3N3CCCC32)C(=O)N1c1cccc(Cl)c1 (stereo unspecified)	none
COc1ccc(CN2CCCCC2c2cccnc2)cc1C (stereo unspecified)	none
CC12CN3CC(C)(CN(C1)C3c1cccnc1)C2=O (stereo unspecified)	none
O=S(=O)(c1ccc(Cl)cc1)c1ccc(Cl)cc1	none
O=[N+]([O-])c1cccc(CN2CCN(Cc3ccc(Br)cc3)CC2)c1	none
C=CCOC(=O)c1ccccc1N	Neddyl block 45 | Neddyl conf inactive
Cc1cc(OCC(=O)N2C[C@H]3C[C@@H](C2)c2cccc(=O)n2C3)c2c(C)c(C)c(=O)oc2c1	none (not shown: Neddyl block)
CCc1ccc2c(CN3CC=C(c4ccccc4)CC3)cc(=O)oc2c1	none
Nc1ccccc1C(=O)OCCOc1ccccc1	none (not shown: Neddyl block)
CCOc1ccc(C(C)=O)cc1Cc1c(O)[nH]c(=S)[nH]c1=O	none
COC(=O)C1C(c2ccc(I)cc2)CC2CCC1N2C (stereo unspecified)	ASAP1 GAP inh 26 (no result: H9c2 protect, Neddyl block) | ASAP1 GAP conf inactive
CCCCC(=O)N/N=C/c1c(O)n(-c2cccc3ccccc23)c(=O)[nH]c1=O	Neddyl block 41 | Neddyl conf inactive
O=C(CCc1ccccc1)N1Cc2cc(N3CCCCC3)ccc2-n2nncc2C1	ARFGAP1 inh 25 | ARFGAP1 inh conf inactive
CCOc1ccc(N=Cc2c(O)n(CCc3ccc(OC)c(OC)c3)c(=O)[nH]c2=O)cc1	Neddyl block 41 | Neddyl conf inactive

Screens as filed in PubChem.
